ChEMBL document CHEMBL4364334, “Synthesis, biological evaluation and molecular modeling of novel selective COX-2 inhibitors: sulfide, sulfoxide, and sulfone derivatives of 1,5-diarylpyrrol-3-substituted scaffold” (Bioorg Med Chem, 2019)

Legend:
[1] = molecular target: T1, Prostaglandin G/H synthase 1 (Mus musculus, UniProt P22437); test: Inhibition of COX-1 in mouse J774 cells assessed as inhibition of PEG2 production using arachidonic acid as substrate pretreated for 15 mins followed by substrate addition measured after 30 mins by radioimmuno assay; format: cell-based
T1 sequence (P22437 whole entry): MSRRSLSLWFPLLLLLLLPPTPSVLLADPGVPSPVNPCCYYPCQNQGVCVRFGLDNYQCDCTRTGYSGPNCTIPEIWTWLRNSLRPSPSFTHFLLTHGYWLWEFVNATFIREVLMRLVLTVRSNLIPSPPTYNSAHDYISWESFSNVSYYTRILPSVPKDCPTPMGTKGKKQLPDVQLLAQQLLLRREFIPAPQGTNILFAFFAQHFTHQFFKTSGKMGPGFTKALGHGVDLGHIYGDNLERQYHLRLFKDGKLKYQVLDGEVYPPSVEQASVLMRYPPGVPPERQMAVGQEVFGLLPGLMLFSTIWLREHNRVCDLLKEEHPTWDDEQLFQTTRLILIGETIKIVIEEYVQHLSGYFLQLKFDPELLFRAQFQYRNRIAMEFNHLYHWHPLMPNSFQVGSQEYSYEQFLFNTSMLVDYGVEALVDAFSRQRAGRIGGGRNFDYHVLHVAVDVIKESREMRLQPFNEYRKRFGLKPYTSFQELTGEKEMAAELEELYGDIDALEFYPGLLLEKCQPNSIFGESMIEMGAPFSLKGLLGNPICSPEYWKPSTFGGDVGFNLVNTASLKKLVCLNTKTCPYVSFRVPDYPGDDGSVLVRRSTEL
Method in brief: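 Murine J774 macrophages were adhered 2 h at 37 °C in 5% CO2 and given fresh medium. They were pretreated 15 min with compound (10 µM; 0.1–1 µM when inhibition exceeded 50%), then incubated 30 min at 37 °C with 15 µM arachidonic acid. Supernatant PGE2 was measured by RIA. Values are means of 3 experiments of % inhibition versus control, with IC50 from a sigmoidal variable-slope fit.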

[2] = molecular target: T2, Prostaglandin G/H synthase 2 (Mus musculus, UniProt Q05769); test: Inhibition of COX-2 in LPS-induced mouse J774 cells assessed as inhibition of PEG2 production after 24 hrs by radioimmuno assay; format: cell-based
T2 sequence (Q05769 whole entry): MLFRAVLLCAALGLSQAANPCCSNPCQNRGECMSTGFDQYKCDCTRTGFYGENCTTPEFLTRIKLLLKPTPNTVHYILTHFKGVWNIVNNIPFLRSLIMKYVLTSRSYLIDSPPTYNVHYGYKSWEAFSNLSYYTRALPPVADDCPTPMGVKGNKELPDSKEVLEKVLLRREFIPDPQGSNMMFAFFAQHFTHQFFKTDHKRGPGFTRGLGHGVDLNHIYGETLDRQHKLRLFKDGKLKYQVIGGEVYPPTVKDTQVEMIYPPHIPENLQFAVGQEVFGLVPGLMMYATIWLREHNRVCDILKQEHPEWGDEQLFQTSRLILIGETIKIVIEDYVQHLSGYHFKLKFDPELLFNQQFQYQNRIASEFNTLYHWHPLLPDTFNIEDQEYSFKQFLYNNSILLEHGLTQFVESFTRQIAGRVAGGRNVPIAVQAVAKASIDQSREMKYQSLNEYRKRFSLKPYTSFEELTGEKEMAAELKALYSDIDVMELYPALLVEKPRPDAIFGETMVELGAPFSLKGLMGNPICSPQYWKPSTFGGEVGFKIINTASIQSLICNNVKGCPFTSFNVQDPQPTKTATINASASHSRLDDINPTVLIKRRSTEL

[3] = species on record: Mus musculus; test: Selectivity index, ratio of IC50 for inhibition of COX-1 in mouse J774 cells to IC50 for inhibition of COX-2 in LPS-induced mouse J774 cells; format: cell-based
[4] = tested on: Rattus norvegicus; test: (§1) Anti-inflammatory activity in rat assessed as effect on carrageenan-induced hyperalgesia by measuring paw pressure tolerance at 20 mg/kg, po administered as single dose preincubated with carrageenan for 4 hrs and followed by compound treatment and measured after 30 mins by paw-pressure test (reference value: 33.9 +/- 3.7 g); format: functional
[5] = tested on: Rattus norvegicus; test: as §1, with “60” for “30”, “37.2” for “33.9”, “3.5” for “3.7”; format: functional
[6] = tested on: Rattus norvegicus; test: as §1, with “90” for “30”, “36.7” for “33.9”, “4” for “3.7”; format: functional
[7] = tested on: Rattus norvegicus; test: (§2) Antiinflammatory activity in rat assessed as effect on carrageenan-induced paw edema by measuring paw volume at 20 mg/kg, po administered as single dose preincubated with carrageenan for 4 hrs and followed by compound treatment and measured after 30 mins by plethysmometer (reference value: 2.78 +/- 0.09 ml); format: functional
[8] = tested on: Rattus norvegicus; test: as §2, with “inhibition of” for “effect on”, “1 hr” for “30 mins”, “relative to untreated control” for “(reference value: 2.78 +/- 0.09 ml)”; format: functional
[9] = tested on: Mus musculus; test: Antinociceptive activity in Swiss albino mouse model of acetic-acid-induced writhing assessed as inhibition of writhing numbers at 10 mg/kg, po measured starting 5 mins post acetic acid challenge for 10 mins (reference value: 30.5 +/- 3.7)
[10] = tested on: Mus musculus; test: Antinociceptive activity in Swiss albino mouse model of acetic-acid-induced writhing assessed as inhibition of writhing numbers at 20 mg/kg, po measured starting 5 mins post acetic acid challenge for 10 mins (reference value: 30.5 +/- 3.7)
[11] = tested on: Mus musculus; test: Antinociceptive activity in Swiss albino mouse model of acetic-acid-induced writhing assessed as inhibition of writhing numbers at 40 mg/kg, po measured starting 5 mins post acetic acid challenge for 10 mins (reference value: 30.5 +/- 3.7)

Row | Compound | IC50 [1] [nM] | IC50 [2] [nM] | Ratio IC50 [3] | Activity [4] [g] | Activity [5] [g] | Activity [6] [g] | Activity [7] [mL] | inhibition in vivo at 20 mg/kg [8] [%] | Activity [9] | Activity [10] | Activity [11]
1 | CCCS(=O)(=O)CCc1cc(-c2ccc(S(C)(=O)=O)cc2)n(-c2ccc(F)cc2)c1C | > 10000 | 44 | > 227 | – | – | – | – | – | – | – | –
2 | CCCSCCc1cc(-c2ccc(S(C)(=O)=O)cc2)n(-c2ccc(F)cc2)c1C | > 10000 | 11 | > 909 | 57.3 | 50.4 | 41.9 | 1.75 | 100 | 28.7 | 17.4 | 15.9
3 | CCCSCCc1cc(-c2ccc(S(C)(=O)=O)cc2)n(-c2ccccc2)c1C | > 10000 | 14 | > 714 | 46 | 40.3 | 40.2 | 1.69 | 100 | 32.6 | 25.9 | 26.4
4 | CCC[S+]([O-])CCc1cc(-c2ccc(S(C)(=O)=O)cc2)n(-c2ccccc2)c1C (centres undefined) | > 10000 | 60 | > 167 | – | – | – | – | – | – | – | –
5 | CCC[S+]([O-])CCc1cc(-c2ccc(S(C)(=O)=O)cc2)n(-c2ccc(F)cc2)c1C (centres undefined) | > 10000 | 40 | > 250 | 53.5 | 42.5 | 38.2 | 1.55 | 100 | 28.8 | 23.4 | 20.3
6 | CCCS(=O)(=O)CCc1cc(-c2ccc(S(C)(=O)=O)cc2)n(-c2ccccc2)c1C | > 10000 | 34 | > 294 | – | – | – | – | – | – | – | –
7 | CCCSCCc1cc(-c2ccc(S(C)(=O)=O)cc2)n(-c2cccc(F)c2)c1C | > 10000 | 285 | > 24 | 41.5 | 38.8 | 37.2 | 1.74 | 100 | 30.3 | 23.4 | 23.7
8 | Cc1c(CCOCCO)cc(-c2ccc(S(C)(=O)=O)cc2)n1-c1ccc(F)cc1 | > 10000 | – | – | – | – | – | – | – | – | – | –
